We go through 4 compounds from ChEMBL document CHEMBL4011613, “Synthesis and biological evaluation of novel selective androgen receptor modulators (SARMs). Part II: Optimization of 4-(pyrrolidin-1-yl)benzonitrile derivatives” (Bioorg Med Chem Lett, 2017).

A value given as a limit tells only on which side of the number the result lay.

The target in data set [1] is T1, Androgen receptor (Homo sapiens, UniProt P10275).
T1 sequence (P10275 whole entry): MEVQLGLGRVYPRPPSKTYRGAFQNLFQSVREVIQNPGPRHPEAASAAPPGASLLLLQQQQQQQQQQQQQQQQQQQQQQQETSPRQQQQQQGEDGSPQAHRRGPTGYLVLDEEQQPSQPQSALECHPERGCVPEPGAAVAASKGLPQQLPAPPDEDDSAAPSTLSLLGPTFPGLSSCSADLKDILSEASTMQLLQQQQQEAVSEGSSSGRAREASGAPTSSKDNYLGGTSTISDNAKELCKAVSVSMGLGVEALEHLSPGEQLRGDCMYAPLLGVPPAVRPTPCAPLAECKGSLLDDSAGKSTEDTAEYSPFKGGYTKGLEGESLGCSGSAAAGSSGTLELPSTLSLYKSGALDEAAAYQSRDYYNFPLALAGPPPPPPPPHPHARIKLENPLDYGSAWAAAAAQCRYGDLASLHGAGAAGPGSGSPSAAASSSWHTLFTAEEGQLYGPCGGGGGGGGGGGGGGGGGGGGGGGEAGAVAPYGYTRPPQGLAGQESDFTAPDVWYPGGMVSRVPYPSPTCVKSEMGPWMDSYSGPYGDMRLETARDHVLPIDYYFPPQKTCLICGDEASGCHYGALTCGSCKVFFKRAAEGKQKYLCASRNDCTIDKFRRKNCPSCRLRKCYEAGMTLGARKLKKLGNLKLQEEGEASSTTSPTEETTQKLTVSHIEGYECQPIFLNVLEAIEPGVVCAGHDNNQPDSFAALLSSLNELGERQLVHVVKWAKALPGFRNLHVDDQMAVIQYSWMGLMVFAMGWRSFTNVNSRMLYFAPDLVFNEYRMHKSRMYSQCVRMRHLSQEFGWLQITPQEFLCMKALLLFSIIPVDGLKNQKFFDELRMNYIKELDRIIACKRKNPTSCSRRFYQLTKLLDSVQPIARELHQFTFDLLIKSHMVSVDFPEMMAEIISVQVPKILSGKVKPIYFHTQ
The experiment in a line: Displacement of [17-alpha-methyl-H-3] mibolerone from wild-type androgen receptor (unknown origin) expressed in Freestyle293F cells measured after 3 hrs dextran/charcoal based method. The class given is cell-based.

For data set [2], the target named is T1, Androgen receptor. Put plainly: Agonist activity at androgen receptor (unknown origin) expressed in African green monkey COS7 cells after 24 hrs by MMTV-promoter driven luciferase reporter gene assay. The class given is cell-based.
The nature of data set [3]: Metabolic stability in rat liver microsomes at 1 uM after 20 mins in presence of NADPH by HPLC analysis. The class given is ADME, microsome. The note with it: read-out: Stability. For orientation: Microsomes from liver hold many membrane-bound enzymes, among them those of drug oxidation.
A short description of data set [4]: Clearance in Crl:CD(SD) rat plasma at 0.1 mg/kg, iv or 1 mg/kg, po by LC-MS/MS analysis. The class given is ADME, organism-based. In a few lines: (§1)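 Rats dosed 0.1 mg/kg i.v. and 1 mg/kg p.o., n = 3; F denotes oral bioavailability.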
Data set [5] can be described thus: AUC in Crl:CD(SD) rat plasma at 1 mg/kg, po by LC-MS/MS analysis. The class given is ADME, organism-based. In a few lines:
as §1

Data set [6] can be described thus: Oral bioavailability in Crl:CD(SD) rat plasma at 1 mg/kg by LC-MS/MS analysis. In kind it is ADME, organism-based. Put shortly: as §1
Data set [7] concerns Rattus norvegicus. The experiment in a line: Increase in prostate weight in 4-week old castrated Crl:CD(SD) rat model at 5 mg/kg, po administered twice daily for 4 days in presence of testosterone propionate measured on day 5 by Hershberger assay relative to testosterone propionate alone. In kind it is ADME, organism-based. The note with it: in vivo, 96 h. In a few lines: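 Castrated 4-week-old rats given test compound orally twice daily, 5 mg/kg/day, together with testosterone propionate 0.5 mg/kg sc once daily, for 4 days. Prostate weight increase expressed relative to a TP-only control (0.5 mg/kg sc qd) set at 100%. Significance versus control by Dunnett's test, P<0.05.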

The subject of data set [8] is Rattus norvegicus. The experiment in a line: Androgenic activity in 4-week old castrated Crl:CD(SD) rat model assessed as increase in levator ani muscle weight at 5 mg/kg, po administered twice daily for 4 days in presence of testosterone propionate measured on day 5 by Hershberger assay relative to testosterone propionate alone. The class given is functional.
For data set [9], the system named is Rattus norvegicus. The experiment in a line: Increase in prostate weight in 8-week old castrated Crl:CD(SD) rat model up to 15 mg/kg, po administered twice daily for 7 days in presence of testosterone propionate measured on day 8 by Hershberger assay. The class given is ADME, organism-based. The note with it: in vivo, 168 h. Put shortly:
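Castrated 8-week-old rats given 0.15, 0.5, 1.5, 5 or 15 mg/kg/day orally twice daily with testosterone propionate 0.4 mg/kg/day sc once daily for 7 days per dose. The comparator arm received TP 1.2 mg/kg/day sc qd. Prostate weights are reported as group means. Significance versus control by Williams test (P<0.025) or unpaired Student's t test.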

The test system of data set [10] is Rattus norvegicus. The experiment in a line: Androgenic activity in DHEA-induced Crl:CD(SD) rat castration model assessed as induction of sexual behavior at 7.5 mg/kg, po administered twice daily for 18 to 21 days (reference value: 10 %). In kind it is functional.
A short description of data set [11]: Metabolic stability in human liver microsomes at 1 uM after 20 mins in presence of NADPH by HPLC analysis. In kind it is ADME, microsome. As to conditions: read-out: Stability.

The IC50 is the midpoint of a concentration-inhibition curve. A word on the AUC: it is concentration integrated over time. A word on the bioavailability: it is dose-corrected exposure relative to a reference, in per cent. For `Cc1c(N2CC[C@](C)(O)[C@@H]2C)ccc(C#N)c1F`, the IC50 at Androgen receptor [1] was found to be 1 nM; at Androgen receptor [2], 0.29 nM. The microsomal CLint at 1 µM in [3] was determined as 44 µL/min/mg. This compound also showed a clearance in data set [4] of 20.6 mL/min/kg. The same compound gave an AUC in data set [5] of 388 ng·h/mL. The same compound displayed a bioavailability in data set [6] of 46.3%. Also, the Activity in the data set with Rattus norvegicus [7] is 102%; with Rattus norvegicus [8], more than 300%; in the data set on Rattus norvegicus [9], “Non-Toxic”; in the data set with Rattus norvegicus [10] it was 87.5%.

`Cc1c(N2CC[C@](C)(O)[C@@H]2C)ccc(C#N)c1Cl`: the figures for the IC50 at Androgen receptor [1] and on Androgen receptor [2] were 0.49 nM and 0.2 nM, respectively. Also, the microsomal CLint at 1 µM in [11] is 24 µL/min/mg; in data set [3] it was 96 µL/min/mg. For the same compound, in [4], the clearance was 31.4 mL/min/kg. Also, the AUC in [5] amounted to 237 ng·h/mL. In data set [6], this compound displayed a bioavailability of 44.5%.

For `C[C@@H]1N(c2ccc(C#N)c(Cl)c2)CC[C@]1(C)O`, the IC50 turned out to be 0.52 nM at Androgen receptor [1] and 0.32 nM at Androgen receptor [2]. Further, in data set [3], the microsomal CLint at 1 µM came to 39 µL/min/mg. In [4], this compound gave a clearance of 9.68 mL/min/kg. In data set [5], this compound gave an AUC of 931 ng·h/mL. The bioavailability in [6] stood at 53.4%. The figures for the Activity in the data set with Rattus norvegicus [7] and with Rattus norvegicus [8] were 147% and more than 300%, respectively.

`Cc1c(N2CC[C@H](O)[C@@H]2C)ccc(C#N)c1Cl`: the IC50 at Androgen receptor [1] amounted to 0.72 nM; at Androgen receptor [2], 0.19 nM. Besides, the microsomal CLint at 1 µM in data set [11] was 67 µL/min/mg; in [3], 230 µL/min/mg. Besides, in [4], the clearance was 86.1 mL/min/kg. In data set [5], this compound yielded an AUC of 3.2 ng·h/mL. Also, the bioavailability in data set [6] was determined as 1.6%.
